Active and inactive are the calls of the source. The rule behind the calls is not given here.
Experiments:
Type in all cases: cell-based
[1] = biological target: Nuclear receptor subfamily 4 group A member 2 (Homo sapiens) (UniProt P43354); experiment: Modulation of full length human Nurr1 expressed in HEK293T cells co-transfected with luciferase reporter plasmid harboring NBRE response element assessed as decrease in luciferase activity at 1.55 to 15 uM incubated for 18 hrs by luciferase reporter gene assay; conditions: filed as modulator, dose 1.55-15 µM
Nuclear receptor subfamily 4 group A member 2 (Homo sapiens), sequence (P43354 whole entry, the tested form may be a part): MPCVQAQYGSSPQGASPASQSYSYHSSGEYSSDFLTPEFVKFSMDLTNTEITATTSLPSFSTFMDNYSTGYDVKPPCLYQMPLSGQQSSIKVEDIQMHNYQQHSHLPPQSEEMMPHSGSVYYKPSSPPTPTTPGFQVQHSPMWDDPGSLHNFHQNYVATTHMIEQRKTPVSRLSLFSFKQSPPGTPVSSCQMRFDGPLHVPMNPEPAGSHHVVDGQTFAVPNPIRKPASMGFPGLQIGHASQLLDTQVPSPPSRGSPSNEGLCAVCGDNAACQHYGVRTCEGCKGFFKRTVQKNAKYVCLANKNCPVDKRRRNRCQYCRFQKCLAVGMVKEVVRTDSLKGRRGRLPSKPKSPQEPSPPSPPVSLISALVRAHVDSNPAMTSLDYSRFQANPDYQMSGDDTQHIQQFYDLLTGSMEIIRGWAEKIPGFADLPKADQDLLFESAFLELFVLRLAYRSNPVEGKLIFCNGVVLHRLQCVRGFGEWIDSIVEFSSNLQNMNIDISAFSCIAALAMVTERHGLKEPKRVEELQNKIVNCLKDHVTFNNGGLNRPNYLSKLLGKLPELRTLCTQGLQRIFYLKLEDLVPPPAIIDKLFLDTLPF
In short: (§1)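 Cells transfected (Lipofectamine 2000, 18 h) with full-length Nurr1 expression plasmid (2 μg) and 3xNBRE- or 3xNurRE-luciferase reporter (6 μg), no internal control normalisation; replated 10,000 cells/well, 4 h; ligand or vehicle in quadruplicate for 18 h; Britelite Plus luminescence as fold change over vehicle. Mean ± s.e.m. (n=4); one-way ANOVA versus vehicle.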

[2] = tested on: SKNBE2; experiment: Modulation of Gal4-fused VP16 expressed in SKNBE(2) cells co-transfected with UAS repoter gene assessed as decrease in luciferase activity at 1.55 to 15 uM incubated for 18 hrs by luciferase reporter gene assay; conditions: Human alphaherpesvirus 2, filed as modulator, dose 1.55-15 µM
In short: (§2)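 Constitutive control: cells transfected (Lipofectamine 2000) with Gal4-VP16 expression plasmid (2 μg) plus 5xUAS-luciferase reporter (2 μg), 18 h; replated 10,000 cells/well, 4 h; ligand or vehicle in quadruplicate for 18 h; luciferase read by Britelite Plus; signal as fold change over vehicle-treated cells. Mean ± s.e.m. (n=4); one-way ANOVA versus vehicle.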

[3] = biological target: Nuclear receptor subfamily 4 group A member 2 (Homo sapiens) (UniProt P43354); experiment: Modulation of full length human Nurr1 expressed in […] cells co-transfected with luciferase reporter plasmid harboring NurRE response element assessed as decrease in luciferase activity at 1.55 to 15 uM incubated for 18 hrs by luciferase reporter gene assay; conditions: SKNBE2, filed as modulator, dose 1.55-15 µM; in short: as §1
[4] = tested on: SK-N-BE(2); experiment: Cytotoxicity in human SKNBE2 cells assessed as reduction in cell viability at 1.55 to 15 uM incubated for 18 hrs by Cell Titer-Glo assay; conditions: dose 1.55-15 µM
In short: (§3)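 Cells seeded 1.5 million per 10-cm dish; next day replated at 10,000 cells/well in 384-well format, 4 h, then ligand or vehicle (water, ethanol or DMSO by ligand) added in quadruplicate for 18 h; viability read by CellTiter-Glo luminescence. Mean ± s.e.m. (n=4), generally 2 independent experiments; one-way ANOVA versus vehicle.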

[5] = biological target: Nuclear receptor subfamily 4 group A member 2 (Homo sapiens) (UniProt P43354); experiment: Modulation of full length human Nurr1 expressed in HEK293T cells co-transfected with luciferase reporter plasmid harboring NurRE response element assessed as decrease in luciferase activity at 1.55 to 15 uM incubated for 18 hrs by luciferase reporter gene assay; conditions: filed as modulator, dose 1.55-15 µM; in short: as §1
[6] = biological target: Nuclear receptor subfamily 4 group A member 2 (Homo sapiens) (UniProt P43354); experiment: Modulation of full length human Nurr1 expressed in […] cells co-transfected with luciferase reporter plasmid harboring NBRE response element assessed as decrease in luciferase activity at 1.55 to 15 uM incubated for 18 hrs by luciferase reporter gene assay; conditions: SKNBE2, filed as modulator, dose 1.55-15 µM; in short: as §1
[7] = tested on: PC-12; experiment: Modulation of Gal4-fused VP16 expressed in PC12 cells co-transfected with UAS repoter gene assessed as decrease in luciferase activity at 1.55 to 15 uM incubated for 18 hrs by luciferase reporter gene assay; conditions: Human alphaherpesvirus 2, filed as modulator, dose 1.55-15 µM; in short: as §2
[8] = tested on: HEK293T; experiment: Modulation of Gal4-fused VP16 expressed in HEK293T cells co-transfected with UAS repoter gene assessed as decrease in luciferase activity at 1.55 to 15 uM incubated for 18 hrs by luciferase reporter gene assay; conditions: Human alphaherpesvirus 2, filed as modulator, dose 1.55-15 µM; in short: as §2
[9] = biological target: Nuclear receptor subfamily 4 group A member 2 (Homo sapiens) (UniProt P43354); experiment: Modulation of full length human Nurr1 expressed in PC-12 cells co-transfected with luciferase reporter plasmid harboring NBRE response element assessed as decrease in luciferase activity at 1.55 to 15 uM incubated for 18 hrs by luciferase reporter gene assay; conditions: filed as modulator, dose 1.55-15 µM; in short: as §1
[10] = tested on: HEK-293T; experiment: Cytotoxicity in human HEK293T cells assessed as reduction in cell viability at 1.55 to 15 uM incubated for 18 hrs by Cell Titer-Glo assay; conditions: dose 1.55-15 µM; in short: as §3
[11] = tested on: PC-12; experiment: Cytotoxicity in rat PC-12 cells assessed as reduction in cell viability at 1.55 to 15 uM incubated for 18 hrs by Cell Titer-Glo assay; conditions: pc-12, 18 h, dose 1.55-15 µM; in short: as §3

CC[C@@]1(O)C(=O)OCc2c1cc1n(c2=O)Cc2cc3ccccc3nc2-1 [CAMPTOTHECIN] was tested, and the Activity [1] was “Active”, the Activity [2] was “Active” and the Activity [3] was “Active”. For the same compound, the Activity [4] was “Toxic”, the Activity [5] was “Active” and the Activity [6] was “Active”. For the same compound, the Activity [7] was “Active”, the Activity [8] was “Active” and the Activity [9] was “Active”. For the same compound, the Activity [10] was “Toxic” and the Activity [11] was “Toxic”.
